Results of several laboratories.
Compare with care: the assays were run in different laboratories.
Target: Dual specificity tyrosine-phosphorylation-regulated kinase 3 (DYRK3, Homo sapiens, UniProt O43781)
Effect on: enzyme activity
Action: inhibitor
Residues used in one study (O43781 1-588): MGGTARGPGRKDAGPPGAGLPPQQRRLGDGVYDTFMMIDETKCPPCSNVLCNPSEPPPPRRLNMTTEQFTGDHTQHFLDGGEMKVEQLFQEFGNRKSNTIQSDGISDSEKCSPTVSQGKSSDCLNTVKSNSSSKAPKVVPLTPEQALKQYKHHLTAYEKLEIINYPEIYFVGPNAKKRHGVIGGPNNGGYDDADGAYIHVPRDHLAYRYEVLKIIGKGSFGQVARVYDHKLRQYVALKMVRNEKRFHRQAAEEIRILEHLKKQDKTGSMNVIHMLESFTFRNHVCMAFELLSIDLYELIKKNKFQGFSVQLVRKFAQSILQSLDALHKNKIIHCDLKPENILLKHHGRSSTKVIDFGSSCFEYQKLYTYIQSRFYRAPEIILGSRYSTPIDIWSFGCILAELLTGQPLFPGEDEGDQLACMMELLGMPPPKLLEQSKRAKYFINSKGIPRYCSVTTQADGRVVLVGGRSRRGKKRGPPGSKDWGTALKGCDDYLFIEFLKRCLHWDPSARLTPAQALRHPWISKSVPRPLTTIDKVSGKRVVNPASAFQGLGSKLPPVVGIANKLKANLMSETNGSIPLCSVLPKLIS

`COc1cc(Cl)c(C(=O)N[C@@H](CN[C@H]2CC[C@@H](N)CC2)Cc2ccc(C#N)cc2)cc1-c1ccc(CN[C@H](C)c2ccc(C)cc2)o1` has a remaining activity of 99% (1 µM).
For `N#Cc1cccc(Nc2nc3cc(C(=O)O)ccc3c3cncnc23)c1`, the remaining activity was 15% (radiometric; 1 µM).
With `Cn1c(=O)n(-c2ccc(C(C)(C)C#N)cc2)c2c3cc(-c4cnc5ccccc5c4)ccc3ncc21` the remaining activity was 56% (10 µM).
With `CC(C)(C)c1nc(-c2cccc(NS(=O)(=O)c3c(F)cccc3F)c2F)c(-c2ccnc(N)n2)s1` the remaining activity was 91% (radiometric; 1 µM).
`O=C(O)c1ccc2c(c1)nc(Nc1ccc3ccccc3c1)c1ncncc12` has a remaining activity of 0% (radiometric; 1 µM).
For `O=C(Nc1cnn(-c2csc(C(=O)NC3COC3)c2)c1)Nc1c(F)cccc1Cl`, the remaining activity was 99.2% (5 µM).
For `O=C(O)c1ccc2c(c1)nc(Nc1ccccc1)c1ncncc12`, the remaining activity was 22% (radiometric; 1 µM).
`Nc1nc(NC2CCCCC2)sc1C(=O)c1ccccc1` gave a remaining activity of 57% (10 µM).
The remaining activity of `CC(C)(O)[C@H]1CC[C@H](Nc2ccc3ncc(-c4cccc(C(F)(F)F)c4)n3n2)CC1` is reported as 63.6% (1 µM).
`CC(C)(C)C(=O)c1sc(NC2CCCCC2)nc1N` gave a remaining activity of 96% (10 µM).
For `COc1cc(Nc2cnc(C#N)c(O[C@H](C)CN(C)C)n2)ncc1-c1cnn(C)c1`, the remaining activity was 79% (radiometric; 10 µM).
`FC(F)c1nc2ccccc2n1-c1nc(N2CCOCC2)nc(N2CCOCC2)n1` gave a remaining activity of 87% (10 µM).
For `O=C(O)c1ccc2c(c1)nc(Nc1ccccc1Cl)c1ncncc12`, the remaining activity was 66% (radiometric; 1 µM).
With `Cc1sc(C(=O)NC2COC2)cc1-n1cc(NC(=O)Nc2c(F)cccc2Cl)cn1` the remaining activity was 101% (10 µM).
With `O=C(O)c1ccc2c(c1)nc(Nc1ccc(F)c(Cl)c1)c1ccncc12` the remaining activity was 1% (radiometric; 1 µM).
`CC(C)(C)c1nc2c(s1)c1nc(N)ncc1c1ccc(NS(=O)(=O)c3c(F)cccc3F)c(F)c12` gave a remaining activity of 83% (radiometric; 1 µM).
